Results as given in ChEMBL document CHEMBL3797186, “Single Residue Substitutions That Confer Voltage-Gated Sodium Ion Channel Subtype Selectivity in the NaV1.7 Inhibitory Peptide GpTx-1” (J Med Chem, 2016).
Positions of bridges follow the written chain, without caps; N, C: chain ends. Non-standard residues stand in square brackets, D forms with d. Residues, ends and D or L forms follow the SMILES beside them. 1Nal = N[C@@H](Cc1cccc2ccccc12)C(=O)O

What was measured:
Format in all cases: cell-based
[1] = molecular target: T1, Sodium channel protein type 9 subunit alpha (Homo sapiens, UniProt Q15858); test: Inhibition of human Nav1.7 expressed in HEK293 cells by whole cell patch clamp electrophysiology method
T1 sequence (Q15858 whole entry): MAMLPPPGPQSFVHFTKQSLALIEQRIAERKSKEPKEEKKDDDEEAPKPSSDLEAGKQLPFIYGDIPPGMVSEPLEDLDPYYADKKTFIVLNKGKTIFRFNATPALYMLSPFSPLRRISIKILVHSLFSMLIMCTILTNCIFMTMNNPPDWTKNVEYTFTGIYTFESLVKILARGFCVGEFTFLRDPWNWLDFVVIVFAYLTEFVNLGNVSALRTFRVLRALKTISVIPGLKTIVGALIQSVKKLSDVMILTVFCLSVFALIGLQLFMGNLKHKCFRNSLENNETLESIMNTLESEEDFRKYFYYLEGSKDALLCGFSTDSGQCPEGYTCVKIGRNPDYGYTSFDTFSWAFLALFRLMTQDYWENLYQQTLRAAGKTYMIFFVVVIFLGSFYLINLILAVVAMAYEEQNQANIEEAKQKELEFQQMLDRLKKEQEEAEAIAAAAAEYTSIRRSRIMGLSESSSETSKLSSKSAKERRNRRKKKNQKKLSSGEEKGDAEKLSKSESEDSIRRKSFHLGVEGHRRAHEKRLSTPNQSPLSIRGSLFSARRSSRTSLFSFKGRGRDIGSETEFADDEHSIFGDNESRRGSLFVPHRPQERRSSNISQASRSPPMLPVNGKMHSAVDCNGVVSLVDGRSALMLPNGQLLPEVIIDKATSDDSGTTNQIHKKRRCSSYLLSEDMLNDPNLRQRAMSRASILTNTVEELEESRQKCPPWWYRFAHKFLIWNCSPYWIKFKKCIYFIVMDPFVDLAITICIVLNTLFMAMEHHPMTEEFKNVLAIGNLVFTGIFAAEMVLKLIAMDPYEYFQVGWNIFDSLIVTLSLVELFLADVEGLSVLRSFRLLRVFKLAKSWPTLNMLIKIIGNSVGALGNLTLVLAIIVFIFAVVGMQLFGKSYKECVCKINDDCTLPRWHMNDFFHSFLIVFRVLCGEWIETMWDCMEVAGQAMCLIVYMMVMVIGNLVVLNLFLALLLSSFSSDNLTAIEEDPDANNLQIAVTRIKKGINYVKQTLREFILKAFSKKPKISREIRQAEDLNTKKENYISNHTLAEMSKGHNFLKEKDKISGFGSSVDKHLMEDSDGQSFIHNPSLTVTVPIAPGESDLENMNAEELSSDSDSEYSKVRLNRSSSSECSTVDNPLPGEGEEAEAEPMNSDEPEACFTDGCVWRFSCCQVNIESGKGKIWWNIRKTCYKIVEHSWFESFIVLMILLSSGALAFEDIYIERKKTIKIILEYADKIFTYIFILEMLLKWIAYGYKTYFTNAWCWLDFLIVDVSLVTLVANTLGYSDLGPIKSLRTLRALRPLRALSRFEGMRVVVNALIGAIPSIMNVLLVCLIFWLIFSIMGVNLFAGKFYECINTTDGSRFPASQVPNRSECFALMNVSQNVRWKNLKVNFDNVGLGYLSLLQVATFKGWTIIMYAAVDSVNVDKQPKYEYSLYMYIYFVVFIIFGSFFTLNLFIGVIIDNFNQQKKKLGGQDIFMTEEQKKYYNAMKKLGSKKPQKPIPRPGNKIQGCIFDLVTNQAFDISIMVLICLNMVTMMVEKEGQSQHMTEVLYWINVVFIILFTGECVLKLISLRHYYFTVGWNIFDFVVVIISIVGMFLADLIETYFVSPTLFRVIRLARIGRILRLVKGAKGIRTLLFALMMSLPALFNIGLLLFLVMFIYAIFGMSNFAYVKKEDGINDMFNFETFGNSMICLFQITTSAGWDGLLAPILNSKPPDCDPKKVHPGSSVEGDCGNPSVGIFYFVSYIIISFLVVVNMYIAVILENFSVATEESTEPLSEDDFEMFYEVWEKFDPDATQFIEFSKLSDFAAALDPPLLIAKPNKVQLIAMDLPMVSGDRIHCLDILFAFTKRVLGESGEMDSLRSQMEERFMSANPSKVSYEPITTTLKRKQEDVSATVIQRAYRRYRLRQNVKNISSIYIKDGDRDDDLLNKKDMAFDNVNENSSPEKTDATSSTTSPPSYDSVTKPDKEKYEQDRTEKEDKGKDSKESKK

[2] = molecular target: T2, Sodium channel protein type 5 subunit alpha (Homo sapiens, UniProt Q14524); test: Inhibition of human Nav1.5 expressed in HEK293 cells by whole cell patch clamp electrophysiology method
T2 sequence (Q14524 whole entry): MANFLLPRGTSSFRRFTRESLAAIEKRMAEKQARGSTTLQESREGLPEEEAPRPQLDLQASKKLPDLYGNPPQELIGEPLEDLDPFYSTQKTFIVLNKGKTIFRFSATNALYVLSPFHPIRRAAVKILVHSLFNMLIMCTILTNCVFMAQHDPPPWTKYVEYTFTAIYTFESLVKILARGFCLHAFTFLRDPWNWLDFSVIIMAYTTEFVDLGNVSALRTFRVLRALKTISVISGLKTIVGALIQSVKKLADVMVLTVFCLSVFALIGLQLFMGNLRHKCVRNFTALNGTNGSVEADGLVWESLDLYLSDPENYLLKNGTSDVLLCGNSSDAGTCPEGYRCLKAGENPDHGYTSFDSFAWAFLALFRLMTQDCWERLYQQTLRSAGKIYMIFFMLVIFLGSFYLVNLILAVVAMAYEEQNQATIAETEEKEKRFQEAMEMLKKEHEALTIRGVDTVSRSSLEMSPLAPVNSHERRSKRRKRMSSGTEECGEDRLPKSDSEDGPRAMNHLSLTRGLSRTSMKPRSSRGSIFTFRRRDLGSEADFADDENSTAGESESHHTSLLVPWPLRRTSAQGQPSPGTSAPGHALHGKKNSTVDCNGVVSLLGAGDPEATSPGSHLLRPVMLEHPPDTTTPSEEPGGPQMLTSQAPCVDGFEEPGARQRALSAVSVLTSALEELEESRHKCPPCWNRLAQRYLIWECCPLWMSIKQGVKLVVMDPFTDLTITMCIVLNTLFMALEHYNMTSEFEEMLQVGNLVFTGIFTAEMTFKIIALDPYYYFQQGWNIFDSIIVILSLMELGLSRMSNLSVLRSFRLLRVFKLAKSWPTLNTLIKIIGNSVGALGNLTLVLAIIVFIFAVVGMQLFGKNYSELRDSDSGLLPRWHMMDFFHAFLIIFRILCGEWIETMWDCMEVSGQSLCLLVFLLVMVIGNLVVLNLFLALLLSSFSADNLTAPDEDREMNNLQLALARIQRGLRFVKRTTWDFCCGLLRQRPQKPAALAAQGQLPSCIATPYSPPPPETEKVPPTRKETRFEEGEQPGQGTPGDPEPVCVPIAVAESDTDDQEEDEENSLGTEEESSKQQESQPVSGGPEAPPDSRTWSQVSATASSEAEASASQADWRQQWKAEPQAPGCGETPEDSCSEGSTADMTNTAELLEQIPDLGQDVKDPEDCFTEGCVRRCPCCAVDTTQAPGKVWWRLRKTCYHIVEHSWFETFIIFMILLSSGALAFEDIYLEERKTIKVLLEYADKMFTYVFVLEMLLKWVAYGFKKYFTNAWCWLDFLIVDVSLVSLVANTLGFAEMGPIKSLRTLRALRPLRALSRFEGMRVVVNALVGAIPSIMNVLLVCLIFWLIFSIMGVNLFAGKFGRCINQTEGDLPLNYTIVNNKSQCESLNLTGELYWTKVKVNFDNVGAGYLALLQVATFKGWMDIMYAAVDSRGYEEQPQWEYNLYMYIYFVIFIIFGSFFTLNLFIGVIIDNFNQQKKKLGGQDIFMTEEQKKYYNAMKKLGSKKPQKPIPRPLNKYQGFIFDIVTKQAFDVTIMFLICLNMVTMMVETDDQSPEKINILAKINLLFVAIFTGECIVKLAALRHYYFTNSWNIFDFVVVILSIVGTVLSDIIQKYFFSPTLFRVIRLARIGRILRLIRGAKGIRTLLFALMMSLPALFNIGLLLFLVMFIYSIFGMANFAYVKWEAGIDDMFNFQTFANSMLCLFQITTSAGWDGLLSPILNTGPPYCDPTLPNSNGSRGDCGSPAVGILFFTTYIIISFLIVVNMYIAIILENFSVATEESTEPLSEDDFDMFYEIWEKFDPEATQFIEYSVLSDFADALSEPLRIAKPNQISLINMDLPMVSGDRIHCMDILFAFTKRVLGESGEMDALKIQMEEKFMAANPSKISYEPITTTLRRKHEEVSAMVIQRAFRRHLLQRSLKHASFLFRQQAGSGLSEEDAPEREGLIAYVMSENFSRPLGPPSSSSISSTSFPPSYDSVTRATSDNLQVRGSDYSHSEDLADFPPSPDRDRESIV
Procedure, shortened: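 Stable HEK293 line expressing human NaV1.5, recorded on the PatchXpress 7000A. Percent inhibition versus concentration was pooled from at least 10 cells, with two to three points per concentration. The pooled set was fitted with a four-parameter Hill equation to give a single IC50 curve.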

[3] = molecular target: T2, Sodium channel protein type 5 subunit alpha; test: Inhibition of human Nav1.5 expressed in HEK293 cells assessed as inward peak current by ion-works quattro patch clamp electrophysiology method
Procedure, shortened: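 Stable HEK293 line expressing human NaV1.5, recorded by population patch clamp on the IonWorks Quattro.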

[4] = molecular target: T1, Sodium channel protein type 9 subunit alpha; test: Inhibition of human Nav1.7 expressed in HEK293 cells assessed as inward peak current by ion-works quattro patch clamp electrophysiology method

Compound | IC50 [1] | IC50 [2] | IC50 [3] | IC50 [4]
CC[C@H](C)[C@@H]1NC(=O)[C@@H]2CSSC[C@@H]3NC(=O)[C@H](C(C)C)NC(=O)[C@H](CC(C)C)NC(=O)[C@H](CC(N)=O)NC(=O)[C@@H]4CCCN4C(=O)[C@H](CCCNC(=N)N)NC(=O)[C@H](CSSC[C@H](NC(=O)[C@@H](N)CC(=O)O)C(=O)N[C@@H](CC(C)C)C(=O)NCC(=O)N[C@@H](Cc4ccccc4)C(=O)N[C@@H](CCSC)C(=O)N[C@@H](CCCNC(=N)N)C(=O)N[C@@H](CCCCN)C(=O)N2)NC(=O)[C@H](CSSC[C@@H](C(=O)N[C@@H](CCCCN)C(=O)N[C@@H](Cc2ccc(O)cc2)C(=O)N[C@H](C(=O)N[C@@H](Cc2ccccc2)C(N)=O)C(C)C)NC(=O)[C@H](Cc2c[nH]c4ccccc24)NC(=O)[C@H](CC(=O)O)NC(=O)[C@H](Cc2cnc[nH]2)NC(=O)[C@H]([C@@H](C)O)NC(=O)[C@H](CCCNC(=N)N)NC(=O)[C@H](CO)NC3=O)NC(=O)[C@H](CCCCN)NC(=O)[C@H](CC(=O)O)NC(=O)[C@H](CC(N)=O)NC(=O)[C@H](CC(=O)O)NC(=O)[C@@H]2CCCN2C1=O (H-DCLGFMRKCIPDNDKCCRPNLVCSRTHDWCKYVF-NH2; disulfide 2-17, 9-23, 16-30) | 16 nM | > 10000 nM | – | –
CC[C@H](C)[C@@H]1NC(=O)[C@@H]2CSSC[C@@H]3NC(=O)[C@H](C(C)C)NC(=O)[C@H](CC(C)C)NC(=O)[C@H](CC(N)=O)NC(=O)[C@@H]4CCCN4C(=O)[C@H](CCCNC(=N)N)NC(=O)[C@H](CSSC[C@H](NC(=O)[C@@H](N)CC(=O)O)C(=O)N[C@@H](CC(C)C)C(=O)NCC(=O)N[C@@H](Cc4ccccc4)C(=O)N[C@@H](CCSC)C(=O)N[C@@H](CCCNC(=N)N)C(=O)N[C@@H](CCCCN)C(=O)N2)NC(=O)[C@H](CSSC[C@@H](C(=O)N[C@@H](CCCCN)C(=O)N[C@@H](Cc2c[nH]c4ccccc24)C(=O)N[C@H](C(=O)N[C@@H](Cc2ccccc2)C(N)=O)C(C)C)NC(=O)[C@H](Cc2c[nH]c4ccccc24)NC(=O)[C@H](CCCCN)NC(=O)[C@H](Cc2c[nH]cn2)NC(=O)[C@H]([C@@H](C)O)NC(=O)[C@H](CCCNC(=N)N)NC(=O)[C@H](CO)NC3=O)NC(=O)[C@H](CCCCN)NC(=O)[C@H](CC(=O)O)NC(=O)[C@H](CC(N)=O)NC(=O)[C@H](CC(=O)O)NC(=O)[C@@H]2CCCN2C1=O (H-DCLGFMRKCIPDNDKCCRPNLVCSRTHKWCKWVF-NH2; disulfide 2-17, 9-23, 16-30) | 12 nM | – | > 5000 nM | –
CC[C@H](C)[C@@H]1NC(=O)[C@@H]2CSSC[C@@H]3NC(=O)[C@H](C(C)C)NC(=O)[C@H](CC(C)C)NC(=O)[C@H](CC(N)=O)NC(=O)[C@@H]4CCCN4C(=O)[C@H](CCCNC(=N)N)NC(=O)[C@H](CSSC[C@H](NC(=O)[C@@H](N)CC(=O)O)C(=O)N[C@@H](CC(C)C)C(=O)N[C@@H](C)C(=O)N[C@@H](Cc4ccccc4)C(=O)N[C@@H](CCSC)C(=O)N[C@@H](CCCNC(=N)N)C(=O)N[C@@H](CCCCN)C(=O)N2)NC(=O)[C@H](CSSC[C@@H](C(=O)N[C@@H](CCCCN)C(=O)N[C@@H](Cc2ccc(O)cc2)C(=O)N[C@H](C(=O)N[C@@H](Cc2ccccc2)C(N)=O)C(C)C)NC(=O)[C@H](Cc2c[nH]c4ccccc24)NC(=O)[C@H](CCCCN)NC(=O)[C@H](Cc2cnc[nH]2)NC(=O)[C@H]([C@@H](C)O)NC(=O)[C@H](CCCNC(=N)N)NC(=O)[C@H](CO)NC3=O)NC(=O)[C@H](CCCCN)NC(=O)[C@H](CC(=O)O)NC(=O)[C@H](CC(N)=O)NC(=O)[C@H](CC(=O)O)NC(=O)[C@@H]2CCCN2C1=O (H-DCLAFMRKCIPDNDKCCRPNLVCSRTHKWCKYVF-NH2; disulfide 2-17, 9-23, 16-30) | 27 nM | > 10000 nM | – | –
CC[C@H](C)[C@@H]1NC(=O)[C@@H]2CSSC[C@@H]3NC(=O)[C@H](C(C)C)NC(=O)[C@H](CC(C)C)NC(=O)[C@H](CC(N)=O)NC(=O)[C@H](CCCCN)NC(=O)[C@H](CCCNC(=N)N)NC(=O)[C@H](CSSC[C@H](NC(=O)[C@@H](N)CC(=O)O)C(=O)N[C@@H](CC(C)C)C(=O)NCC(=O)N[C@@H](Cc4ccccc4)C(=O)N[C@@H](CCSC)C(=O)N[C@@H](CCCNC(=N)N)C(=O)N[C@@H](CCCCN)C(=O)N2)NC(=O)[C@H](CSSC[C@@H](C(=O)N[C@@H](CCCCN)C(=O)N[C@@H](Cc2ccc(O)cc2)C(=O)N[C@H](C(=O)N[C@@H](Cc2ccccc2)C(N)=O)C(C)C)NC(=O)[C@H](Cc2c[nH]c4ccccc24)NC(=O)[C@H](CCCCN)NC(=O)[C@H](Cc2cnc[nH]2)NC(=O)[C@H]([C@@H](C)O)NC(=O)[C@H](CCCNC(=N)N)NC(=O)[C@H](CO)NC3=O)NC(=O)[C@H](CCCCN)NC(=O)[C@H](CC(=O)O)NC(=O)[C@H](CC(N)=O)NC(=O)[C@H](CC(=O)O)NC(=O)[C@@H]2CCCN2C1=O (H-DCLGFMRKCIPDNDKCCRKNLVCSRTHKWCKYVF-NH2; disulfide 2-17, 9-23, 16-30) | 2.3 nM | > 10000 nM | > 5000 nM | –
CSCC[C@@H]1NC(=O)[C@H](Cc2ccccc2)NC(=O)CNC(=O)[C@H](CC(C)C)NC(=O)[C@@H](NC(=O)[C@@H](N)CC(=O)O)CSSC[C@@H]2NC(=O)[C@@H]3CSSC[C@@H](C(=O)N[C@@H](CCCCN)C(=O)N[C@@H](Cc4ccc(O)cc4)C(=O)N[C@H](C(=O)N[C@@H](Cc4ccccc4)C(N)=O)C(C)C)NC(=O)[C@H](Cc4c[nH]c5ccccc45)NC(=O)[C@H](CCCCN)NC(=O)[C@H](Cc4cnc[nH]4)NC(=O)[C@H]([C@@H](C)O)NC(=O)[C@H](CCCNC(=N)N)NC(=O)[C@H](CO)NC(=O)[C@H](CSSC[C@H](NC(=O)[C@H](CCCCN)NC(=O)[C@H](CCCNC(=N)N)NC1=O)C(=O)N[C@@H](CC(=O)O)C(=O)N1CCC[C@H]1C(=O)N[C@@H](CC(=O)O)C(=O)N[C@@H](CC(N)=O)C(=O)N[C@@H](CC(=O)O)C(=O)N[C@@H](CCCCN)C(=O)N3)NC(=O)[C@H](C(C)C)NC(=O)[C@H](CC(C)C)NC(=O)[C@H](CC(N)=O)NC(=O)[C@@H]1CCCN1C(=O)[C@H](CCCNC(=N)N)NC2=O (H-DCLGFMRKCDPDNDKCCRPNLVCSRTHKWCKYVF-NH2; disulfide 2-17, 9-23, 16-30) | 4 nM | > 10000 nM | > 5000 nM | –
CC[C@H](C)[C@@H]1NC(=O)[C@@H]2CSSC[C@@H]3NC(=O)[C@H](C(C)C)NC(=O)[C@H](CC(C)C)NC(=O)[C@H](CC(N)=O)NC(=O)[C@@H]4CCCN4C(=O)[C@H](CCCNC(=N)N)NC(=O)[C@H](CSSC[C@H](NC(=O)[C@@H](N)CC(=O)O)C(=O)N[C@@H](CC(C)C)C(=O)NCC(=O)N[C@@H](Cc4ccccc4)C(=O)N[C@@H](CCSC)C(=O)N[C@@H](CCCNC(=N)N)C(=O)N[C@@H](CCCCN)C(=O)N2)NC(=O)[C@H](CSSC[C@@H](C(=O)N[C@@H](CCCCN)C(=O)N[C@@H](Cc2ccc(O)cc2)C(=O)N[C@H](C(=O)N[C@@H](Cc2ccccc2)C(N)=O)C(C)C)NC(=O)[C@H](Cc2c[nH]c4ccccc24)NC(=O)[C@H](CCCCN)NC(=O)[C@H](Cc2c[nH]cn2)NC(=O)[C@H]([C@@H](C)O)NC(=O)[C@H](CCCNC(=N)N)NC(=O)[C@H](CO)NC3=O)NC(=O)[C@H](CCCCN)NC(=O)[C@H](CC(=O)O)NC(=O)[C@H](Cc2cccc3ccccc23)NC(=O)[C@H](CC(=O)O)NC(=O)[C@@H]2CCCN2C1=O (H-DCLGFMRKCIPD[1Nal]DKCCRPNLVCSRTHKWCKYVF-NH2; disulfide 2-17, 9-23, 16-30) | – | 7800 nM | > 5000 nM | 130 nM
CC[C@H](C)[C@@H]1NC(=O)[C@@H]2CSSC[C@@H]3NC(=O)[C@H](C(C)C)NC(=O)[C@H](CC(C)C)NC(=O)[C@H](CC(N)=O)NC(=O)[C@@H]4CCCN4C(=O)[C@H](CCCNC(=N)N)NC(=O)[C@H](CSSC[C@H](N)C(=O)N[C@@H](CC(C)C)C(=O)NCC(=O)N[C@@H](Cc4ccccc4)C(=O)N[C@@H](CCSC)C(=O)N[C@@H](CCCNC(=N)N)C(=O)N[C@@H](CCCCN)C(=O)N2)NC(=O)[C@H](CSSC[C@@H](C(=O)N[C@@H](CCCCN)C(=O)N[C@@H](Cc2ccc(O)cc2)C(=O)N[C@H](C(=O)N[C@@H](Cc2ccccc2)C(N)=O)C(C)C)NC(=O)[C@H](Cc2c[nH]c4ccccc24)NC(=O)[C@H](CCCCN)NC(=O)[C@H](Cc2cnc[nH]2)NC(=O)[C@H]([C@@H](C)O)NC(=O)[C@H](CCCNC(=N)N)NC(=O)[C@H](CO)NC3=O)NC(=O)[C@H](CCCCN)NC(=O)[C@H](CC(=O)O)NC(=O)[C@H](CC(N)=O)NC(=O)[C@H](CC(=O)O)NC(=O)[C@@H]2CCCN2C1=O (H-CLGFMRKCIPDNDKCCRPNLVCSRTHKWCKYVF-NH2; disulfide 1-16, 8-22, 15-29) | 8 nM | – | > 5000 nM | –
CSCC[C@@H]1NC(=O)[C@H](Cc2ccccc2)NC(=O)CNC(=O)[C@H](CC(C)C)NC(=O)[C@@H](NC(=O)[C@@H](N)CC(=O)O)CSSC[C@@H]2NC(=O)[C@@H]3CSSC[C@@H](C(=O)N[C@@H](CCCCN)C(=O)N[C@@H](Cc4ccc(O)cc4)C(=O)N[C@H](C(=O)N[C@@H](Cc4ccccc4)C(N)=O)C(C)C)NC(=O)[C@H](Cc4c[nH]c5ccccc45)NC(=O)[C@H](CCCCN)NC(=O)[C@H](Cc4c[nH]cn4)NC(=O)[C@H]([C@@H](C)O)NC(=O)[C@H](CCCNC(=N)N)NC(=O)[C@H](CO)NC(=O)[C@H](CSSC[C@H](NC(=O)[C@H](CCCCN)NC(=O)[C@H](CCCNC(=N)N)NC1=O)C(=O)N[C@@H](Cc1cccc4ccccc14)C(=O)N1CCC[C@H]1C(=O)N[C@@H](CC(=O)O)C(=O)N[C@@H](CC(N)=O)C(=O)N[C@@H](CC(=O)O)C(=O)N[C@@H](CCCCN)C(=O)N3)NC(=O)[C@H](C(C)C)NC(=O)[C@H](CC(C)C)NC(=O)[C@H](CC(N)=O)NC(=O)[C@@H]1CCCN1C(=O)[C@H](CCCNC(=N)N)NC2=O | 6 nM | – | > 5000 nM | 160 nM
